High-throughput results from PubChem BioAssay.
Only some compounds are listed: those with a hit (about 2.1% of all), similar ones and a draw of the others.
hK5 inh = human KLK5 protease inhibitors, primary screen, biochemical, 1536-well; Kallikrein-5 (Homo sapiens), Q9Y337; recombinant hK5, fluorogenic AMC substrate cleavage; 210,000 tested, 0.59% active; inhibition, % at 5 µM;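 active = inhibition of 40% or more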;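 note: 0% = enzyme controls without compound and 100% = no-enzyme blanks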
FXIIa inh 1536 = human FXIIa protease inhibitors, primary screen, biochemical, 1536-well; Coagulation factor XII (Homo sapiens), P00748; purified FXIIa, Boc-QGR-AMC fluorogenic substrate, 2 h; inhibition, % at 5 µM; 220,000 tested, 0.3% active; AID 800, 2007; in the data active = inhibition above about 40%;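 note: 0% = enzyme with no compound and 100% = blank without enzyme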
Target sequence (P00748 20-372 limits assumed): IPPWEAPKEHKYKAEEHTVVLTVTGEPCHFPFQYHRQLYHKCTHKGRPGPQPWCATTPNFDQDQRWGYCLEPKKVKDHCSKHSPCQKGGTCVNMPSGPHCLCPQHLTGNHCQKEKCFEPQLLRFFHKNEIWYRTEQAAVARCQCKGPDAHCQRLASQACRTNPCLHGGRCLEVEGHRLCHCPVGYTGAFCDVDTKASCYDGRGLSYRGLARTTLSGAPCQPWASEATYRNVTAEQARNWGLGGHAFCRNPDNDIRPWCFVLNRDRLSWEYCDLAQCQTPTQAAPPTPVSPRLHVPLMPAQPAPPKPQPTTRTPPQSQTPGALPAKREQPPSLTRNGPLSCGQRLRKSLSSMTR
Target sequence (P00748 373-615 limits assumed): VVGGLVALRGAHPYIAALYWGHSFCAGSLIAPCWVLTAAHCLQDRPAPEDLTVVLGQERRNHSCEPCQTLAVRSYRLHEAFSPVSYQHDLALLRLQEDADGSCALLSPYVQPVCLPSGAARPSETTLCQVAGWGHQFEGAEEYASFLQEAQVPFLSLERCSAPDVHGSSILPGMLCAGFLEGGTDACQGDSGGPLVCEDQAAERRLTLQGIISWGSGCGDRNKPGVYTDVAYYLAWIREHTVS
FXIa inh = human FXIa protease inhibitors, primary screen, biochemical, 1536-well; AID 798, 2007; purified FXIa, Boc-Glu-Ala-Arg-AMC fluorogenic substrate; Coagulation factor XI (Homo sapiens), P03951; 220,000 tested, 0.14% active; inhibition, % at 5 µM;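 active = inhibition of at least 40%; inactive = inhibition below 40%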;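 note: fluorescence of freed AMC excited at 355 nm; 0% = enzyme without compound and 100% = no enzyme blank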
EP2 antag = human EP2 receptor antagonists, primary screen, TR-FRET cAMP, C6 glioma cells; 260,000 tested, 0.52% active; inhibition, % at 25 µM; C6 glioma cells expressing human EP2; cells stimulated with saturating PGE2; Prostaglandin E2 receptor EP2 subtype (Homo sapiens), P43116;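 active = percent inhibition above 40 after rounding to a whole number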;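 note: rat C6 glioma host cells with rolipram phosphodiesterase inhibitor present; the protocol text gives 20 µM as final concentration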
EP2 modulator = EP2 receptor modulators, cAMP readout, primary screen, cell-based, HTRF cAMP, PGE2 stimulation | Prostaglandin E2 receptor EP2 subtype (Homo sapiens), P43116 | EP2-expressing cells, cAMP HTRF FRET, PGE2 co-stimulation | induction, % at 25 µM | 260,000 tested, 0.83% active;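 active = compounds whose cAMP rise, as percent of the full-agonist control response, exceeds 60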;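 note: rat C6 glioma line stably carrying human EP2 under a CMV promoter; the protocol text gives 20 µM as final concentration; 100% = response of wells given 1 µM PGE2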
thrombin 1536 = human alpha-thrombin inhibitors, primary screen, counter-screen for coagulation protease inhibitor project, biochemical, 1536-well, fluorogenic AMC substrate | AID 1046, 2008 | inhibition, % at 5 µM | Prothrombin (Homo sapiens), P00734 | 220,000 tested, 0.26% active | Boc-VPR-AMC fluorogenic substrate cleavage;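 active = inhibition at or above 40%; inactive = inhibition below 40%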;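 note: 0% = enzyme with no compound and 100% = wells without enzyme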
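System: Human alpha-thrombin protein | Medium: pH 7.5 Tris (50 mM) with NaCl 150 mM, Tween 20 0.05% | Times: Enzyme reaction carried out at room temperature | Detection: AMC fluorescence, 355/460 nm | Evaluation: Percent inhibition scaled between no-compound controls and no-enzyme blanks | Benchmarks: Enzyme without compound as high, wells lacking enzyme as low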
EP2 cAMP induct = cAMP induction in EP2, EP4, beta2-AR and parental cells, confirmation, counter-screen for EP2 modulator project, cell-based, five parallel assays, C6 glioma, HEK293. shares compounds with EP2 modulator. cAMP HTRF induction; plus low (about EC15) PGE2 agonist. calls only at 20 µM (by protocol). 1,300 tested, 47% active. AID 1080, 2008;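 active = cAMP induction above 50% in the main assay while under 30% in all four parallel counter assays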;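 note: rat C6 glioma cells stably expressing human EP2 receptor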
* hit, by the source's call; i = inactive; nt = not tested or not shown; + = active, no number.

SMILES	hK5 inh	FXIIa inh 1536	FXIa inh	EP2 antag	EP2 modulator	thrombin 1536	EP2 cAMP induct
COc1ccc(C2(NC(=O)CCn3ncc4ccccc43)CCCC2)cc1	nt	nt	nt	nt	4	nt	nt
O=C(CSc1ncnc2sc3c(c12)CCCC3)Nc1ccccc1-c1ccccc1	nt	nt	nt	8	31	nt	nt
COc1ccc(S(=O)(=O)N(Cc2cc3cc4c(cc3[nH]c2=O)OCCO4)C2CCCC2)cc1	nt	nt	nt	8	-1	nt	nt
COC(=O)[C@H]1CN(C(=O)c2n[nH]c3c2CCCC3)C[C@@H]1c1ccc(F)cc1	nt	nt	nt	nt	-12	nt	nt
Cn1nnc2cc(C(=O)Nc3ccccc3Cl)ccc21	nt	nt	nt	12	-57	nt	nt
COc1cc(/C=C/c2ccc3cccc([N+](=O)[O-])c3n2)ccc1OCC(=O)O	8	19	6	4	73*	6	+
O=C(c1cccs1)N1CCN(C(=O)N2CCCCC2)CC1	nt	nt	nt	5	-32	nt	nt
COc1ccc(S(=O)(=O)N(Cc2ccccc2)Cc2nc(-c3ccccc3)no2)cc1	-3	15	15	9	50	-11	+
COc1ccc(NC(C)=O)cc1S(=O)(=O)N1CCc2ccccc2C1	nt	nt	nt	12	-48	nt	nt
Cc1cccc2cc(CN(Cc3cccs3)C3(c4nnnn4C4CCCC4)CCCC3)c(=O)[nH]c12	7	-2	-11	13	66*	7	i
COc1cc(NC(=O)c2n[nH]c(=O)c3ccccc23)cc(OC)c1	4	9	1	8	-9	1	nt
Clc1ccc(Cl)c(-c2ccc(/C=N/c3ncn[nH]3)o2)c1	10	16	11	30	71*	5	i
CCCOP(=O)(OCCC)C(Nc1cccc(C(F)(F)F)c1)c1ccc(C)cc1 (stereo not given)	-14	11	3	4	68*	-1	i
CCn1ncc(Cl)c1C(=O)Nc1cc(Cl)ccc1Cl	-20	11	3	7	70*	-4	+
O=C1C(=O)c2ncccc2-c2cccnc21	nt	nt	nt	16	33	nt	nt
CCC1c2ccc(C)n2CCN1C(=O)Nc1ccccc1C(=O)OC (stereo not given)	-12	4	-3	11	50	-4	nt
CCOC(=O)c1sc2nc3c(SCC(=O)O)cc(C(=O)c4cc(F)ccc4O)cn3c(=O)c2c1C	-11	10	6	6	77*	-8	+
C=CCNC(=O)c1cc2c(=O)n3cc(C)ccc3nc2n(CCN2CCOCC2)c1=N	nt	nt	nt	7	-45	nt	nt
COc1cc2cc(Br)cc(Br)c2nc1C	5	-8	0	14	78*	-19	i
Cc1cccc(-n2c(=S)[nH]c3c(oc4ccccc43)c2=O)c1	18	11	11	13	71*	11	i
O=C(NNc1ccc([N+](=O)[O-])cc1[N+](=O)[O-])C1C2CCCCC21 (stereo not given)	-2	18	11	8	65*	3	+
Cc1ccc(SCc2[nH]nc3c2C(C2CCCCC2)C(C#N)=C(N)O3)cc1 (stereo not given)	nt	nt	nt	10	39	nt	nt
CCOC(=O)Cn1c2ccccc2c2nc3ccccc3nc21	3	9	2	14	44	-2	nt
Cc1cc(-c2sccc2C)nc(-n2cccc2)n1	2	14	1	5	75*	1	+
CCNc1nc(Sc2ccc(C)cc2)cc(C(F)(F)F)n1	-11	4	1	4	18	2	nt
SMILES	hK5 inh	FXIIa inh 1536	FXIa inh	EP2 antag	EP2 modulator	thrombin 1536	EP2 cAMP induct
N#Cc1c(NC(=O)COc2cccc(Cl)c2)sc2c1CCCC2	nt	nt	nt	13	-42	nt	nt
O=S(=O)(C=C(c1ccccc1)c1ccccc1)c1ccccc1	-11	12	1	14	77*	0	+
COc1cnc(SCc2c(Cl)cccc2Cl)nc1Cl	-4	10	1	6	74*	2	+
CCOC(=O)c1c(NC(=O)COC(=O)c2ccncc2)sc(C)c1C	-3	10	1	4	21	-10	nt
c1cncc(-c2nc(N3CCOCC3)c3c4c(sc3n2)CCC4)c1	-12	1	-2	6	59	-14	i
CCC(c1nnnn1C(C)(C)C)N(Cc1cccnc1)Cc1cc2cc(C)cc(C)c2[nH]c1=O (stereo not given)	nt	nt	nt	3	27	nt	nt
O=C(N=c1ccn(-c2nc3ccccc3nc2NS(=O)(=O)c2ccc(Cl)cc2)cc1)c1ccccc1Cl	2	7	11	10	14	0	nt
Cc1ccc(C)c(NC(=S)N(Cc2ccco2)C(C)c2cccs2)c1 (stereo not given)	-10	13	-2	5	68*	4	i
Cc1nc2ccccc2c(=O)n1NC(=O)c1ccccc1Cl	14	1	1	9	34	6	nt
O=C(CSc1nc(-c2ccco2)cc(C(F)(F)F)n1)Nc1ccccc1Cl	nt	nt	nt	16	-98	nt	nt
O=c1[nH]c(=S)c2c(n1-c1ccccc1)CCC2	-2	-5	-1	33	82*	-3	i
O=C(Nc1cccc(Cl)c1N1CCCC1)c1ccc(Br)o1	6	2	8	6	69*	0	+
CC1=CCc2c(cc3oc(C)cc(=O)c3c2O)OC1	nt	nt	nt	4	52	nt	i
C/C(CCC(C)C)=N\NC(=S)NCc1ccccc1	-2	4	-2	8	66*	-10	+
CCCC1=NN(C(=O)Cc2ccc([N+](=O)[O-])cc2)C(O)(C(F)(F)F)C1 (stereo not given)	-23	-4	-7	6	-23	-2	nt
O=S(=O)(/C=C/c1ccccc1)c1ccccc1	-17	5	-2	12	9	1	nt
CCc1nc(SCC(=O)Nc2nnc(C)s2)c2c(C)c(C)sc2n1	nt	nt	nt	22	16	nt	nt
CCn1c(=S)[nH]c2c(c1=O)C(C)(C)Cc1ccccc1-2	2	14	2	21	66*	0	i
Cc1ccc(NCc2nnc(SCC(=O)O)n2Cc2ccccc2)cc1Cl	-5	1	-2	3	21	-5	nt
C/C(=N\NC(=O)NC1CCCCC1)C1CCCCC1	-6	15	22	10	71*	-1	i
COc1ccccc1NC(=O)N1CCC(NC(=O)c2cccc(C)c2)CC1	nt	nt	nt	5	-57	nt	nt
Cc1ccccc1Cn1c2ccccc2c2cn[nH]c(=O)c21	-1	10	-1	-7	62*	2	+
O=C(Nc1ccccc1Oc1ccccc1)c1ccc(Br)o1	-24	15	8	20	64*	0	+
